Assay outcomes from PubChem.
Sampled rows, rich in hits. Any-hit rate of the full collection: about 2.6%.
MDM2 E3 inh: inhibitors of human Mdm2 E3 ubiquitin ligase. signal enhancement, % at 5 µM. cell-based MDM2 ubiquitination luciferase reporter, 2 h; 0 = plate control, 100 = twice control, blank-subtracted. hit rate 0.11% among 210,000;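 active means signal enhancement of 30% or more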;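 further: luminescence tracks abundance of the self-degrading MDM2-luciferase fusion protein; higher signal means inhibition of MDM2 E3 ligase activity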
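Assay system: mammalian cells stably expressing self-ubiquitinating, self-degrading MDM2 E3–luciferase fusion. Quantity: 2000 cells in each well. Medium: DMEM culture medium. Compound dosing: single-point 5 µM. Timing: cell settling 4 h, compound treatment 2 h, both 37 °C. Technique: luciferase luminescence. Read-out basis: percent signal gain over controls, blank-subtracted. Benchmarks: plate controls and plate blanks.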
HSF1 inhib: HSF1 inhibition; NIH3T3-HGL HSE-luciferase, MG132-induced, luminescence 8 h; hits give low values; activity change, negative = inhibition, % at 7.5 µM (by protocol); hit rate 0.77% among 300,000;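 active means more than half of replicate wells show activity change below -50%, luminescence cut by over half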;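 further: luciferase reports HSF-1 transcriptional activity via heat shock element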
Hsp70 act: Hsp70 transcriptional activation, primary screen; activation, % at 10 µM; HeLa Hsp70 promoter luciferase reporter, luminescence; scaled: vehicle 0, proteasome-inhibitor control 100%; hit rate 0.04% among 200,000;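 active means activation above the mean across all tested compounds plus 3 SD, cutoff set per campaign, cut at about 5.5% in these data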
HSV replic up: increases HSV replication in cells | maximum fold increase | HSV replication augmentation in cells, fold increase | hit rate 0.005% among 220,000; in the data active means maximum fold increase above about 1.5; tested in PC3 cells
Rad51 HR inh: Rad51 (human) homologous recombination inhibition; Q06609; hit rate 0.085% among 200,000; hRad51 DNA strand exchange, fluorescence dequenching; inhibition, % at 10 µM;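 active means inhibition above 40% at the single screening dose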
Target sequence (Q06609 whole entry, looked up): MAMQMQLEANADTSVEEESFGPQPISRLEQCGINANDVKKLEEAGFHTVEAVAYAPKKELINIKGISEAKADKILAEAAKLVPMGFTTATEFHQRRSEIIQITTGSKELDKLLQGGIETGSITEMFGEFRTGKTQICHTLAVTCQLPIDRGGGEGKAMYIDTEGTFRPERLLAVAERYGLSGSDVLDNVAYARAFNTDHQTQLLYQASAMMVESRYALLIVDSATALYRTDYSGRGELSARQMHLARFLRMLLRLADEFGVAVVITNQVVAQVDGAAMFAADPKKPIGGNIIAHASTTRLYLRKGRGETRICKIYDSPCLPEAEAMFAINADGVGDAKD
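material = hRad51 filaments on single-stranded DNA | reagent = Donor/quencher-labelled 47-bp dsDNA substrate | compound = 10 µM final, single point | schedule = strand-exchange reaction 15 min at room temperature | measured by = fluorescein emission 520 nm, excitation 485 nm | read-out basis = % inhibition versus plate control and blank means | benchmarks = plate controls and plate blanks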
HSF1 activator: increases HSF-1 driven luciferase reporter signal; hit rate 1.7% among 300,000; NIH3T3-HGL HSF-1 luciferase reporter, MG132, 8 h; 100% = twice DMSO control signal; activation, % at 9 µM;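 active means mean replicate activation of at least 50% with a set share of replicates each reaching 50%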
Hsp70 act dose: activates Hsp70 transcription in dose response; HeLa hsp70.1pr-luc reporter, luciferase luminescence; AID 1252; hit rate 10% among 70; calls only at 99 µM; shares compounds with Hsp70 act;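 active means over 50% activation at some tested dose; inactive means under 50% activation at every tested dose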
A number is an active result; n = inactive; x = not tested or not shown.

SMILES	MDM2 E3 inh	HSF1 inhib	Hsp70 act	HSV replic up	Rad51 HR inh	HSF1 activator	Hsp70 act dose
CC(=O)Nc1sc2c(c1-c1nc3ccccc3s1)CCN(C(C)C)C2	n	x	7.5	x	x	x	n
Cc1ccccc1C(=O)NC(=S)Nc1ccccc1N1CCCC1	n	n	n	n	n	n	x
CCCC(=O)N1CCN(c2ccc(NC(=O)c3ccc([N+](=O)[O-])o3)cc2)CC1	n	n	15.0	n	x	n	n
C[C@@H]1CN(C(=O)c2nc3ccc(Cl)cn3c2CN(C)CCc2cnn(C)c2)C[C@H](C)O1	x	n	x	x	x	n	x
Cc1cccc(-c2noc(CCCC(=O)N3CCOCC3)n2)c1	n	n	14.6	n	n	n	n
CCOC(=O)C1(C/C(C)=N/NC(N)=O)CC(C)OC1=O (stereo not drawn)	n	n	5.7	n	n	n	n
COCCCNCCOCCOc1ccc(C)cc1[N+](=O)[O-]	n	n	n	n	n	n	x
